This is an account of results in ChEMBL document CHEMBL1144182, “Antimicrobial and cytotoxic arylazoenamines. Part III: antiviral activity of selected classes of arylazoenamines” (Bioorg Med Chem, 2008).

In series [1] the test system is Respiratory syncytial virus. As to the kind of experiment: Antiviral activity against RSV infected in Vero76 cells assessed as reduction in virus plaque formation after 4 days by MTT assay. The format is functional, organism-based. The settings on record: human respiratory syncytial virus, Vero 76, 96 h. (Formazan colour is commonly taken as a measure of viable cells.)

Another series deals with Yellow fever virus. Briefly: Antiviral activity against YFV infected in BHK21 cells assessed as protection against virus-induced cytopathogenicity after 4 days by MTT assay. The format is functional, organism-based. As to conditions: BHK-21, 96 h. Summed up:
(§1)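 MDBK (BVDV) or BHK-21 (YFV) cells were seeded at 3 × 10^4 or 5 × 10^4 cells/well respectively and grown overnight to confluent monolayers at 37 °C in 5% CO2. Monolayers were infected at m.o.i. 0.01 in serum-free medium. After 1 h, MEM Earle's with 1% FCS was added, with or without serial compound dilutions. After 3–4 days at 37 °C, viability was read by MTT. EC50 was taken as 50% protection from virus-induced cytopathogenicity.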
For orientation: Protection from cytopathic effect is a common read-out in antiviral testing.

Series [2] can be described thus: Cytotoxicity against mock-infected african green monkey Vero76 cells assessed as reduction in cell viability after 96 hrs by MTT assay. It counts as cell-based, Vero. The settings on record: chlorocebus sabaeus.
A short description of series [3]: Cytotoxicity against mock-infected MDBK cells assessed as reduction in cell viability after 96 hrs by MTT assay. The settings on record: cattle. The format is cell-based, Bos taurus. The method, boiled down: (§2)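 Cytotoxicity run in parallel with the antiviral assays. MDBK seeded at 6 × 10^5 and BHK at 1 × 10^6 cells/mL in maintenance medium with or without serial compound dilutions. Incubated 48–96 h at 37 °C, 5% CO2, then viability read by MTT. CC50 is the concentration reducing mock-infected cell viability by 50%.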

Series [4] has as its system Bovine viral diarrhea virus 1. As to the kind of experiment: Antiviral activity against BVDV infected in MDBK cells assessed as protection against virus-induced cytopathogenicity after 4 days by MTT assay. The format is functional, organism-based. The settings on record: Bovine viral diarrhea virus isolates and strains, 96 h. Summed up:
as §1

A short description of series [5]: Cytotoxicity against mock-infected BHK cells assessed as reduction in cell viability after 96 hrs by MTT assay. The settings on record: hamster. It counts as cell-based, Mesocricetus auratus. Summed up:
as §2

Series [6] has as its system Human immunodeficiency virus 1. As to the kind of experiment: Antiviral activity against HIV1 infected in MT4 cells assessed as virus-induced cytopathogenicity after 4 days. It counts as functional, organism-based.
Another series deals with Poliovirus 1. Briefly: Antiviral activity against Sb1 virus infected in Vero76 cells assessed as reduction in virus plaque formation after 4 days by MTT assay. It counts as functional, organism-based. As to conditions: Enterovirus C, Sabin, Vero 76, 96 h.
Series [7] has as its system Vesicular stomatitis virus. Briefly: Antiviral activity against VSV infected in Vero76 cells assessed as reduction in virus plaque formation after 4 days by MTT assay. The format is functional, organism-based. The settings on record: Vero 76.
A short description of series [8]: Cytotoxicity against mock-infected human MT4 cells assessed as reduction in cell viability after 96 hrs by MTT assay. It counts as cell-based. The method, boiled down:
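Exponentially growing MT-4 cells seeded at 1 × 10^5 cells/mL in RPMI-1640 with 10% FCS, penicillin and streptomycin, with or without serial compound dilutions. Incubated at 37 °C, 5% CO2; viability read by MTT after 96 h. CC50 is the concentration reducing mock-infected cell viability by 50%.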

The subject of another series is Vaccinia virus. Briefly: Antiviral activity against VV infected in Vero76 cells assessed as reduction in virus plaque formation after 4 days by MTT assay. The format is functional, organism-based. As to conditions: Orthopoxvirus vaccinia; Vero 76.
Another series relates to Coxsackievirus B2. As to the kind of experiment: Antiviral activity against CVB2 infected in Vero76 cells assessed as reduction in virus plaque formation after 4 days by MTT assay. The format is functional, organism-based. The settings on record: Enterovirus B, Vero 76, 96 h.

Calls of active or inactive are those of the source. No rule for the calls is given here.

Take `CN1C=C(/N=N/c2ccccc2Cl)CCC1`: the EC50 (as a rule, the concentration at which the effect is half-maximal) in series [1] is greater than 100 µM; in the series with Yellow fever virus it was greater than 100 µM; in [4] it was 100 µM; in the series with Poliovirus 1 it was 8 µM; with Coxsackievirus B2 it was greater than 100 µM. Moreover, the CC50 at 96 h in [2], in series [3], in series [5] and in [8] was greater than 100 µM throughout. In addition, the result (in series [6]; in series [7]; with Vaccinia virus) was inactive.
As to `CN1/C(=C\N=N\c2ccccc2)C(C)(C)c2ccccc21.[O-][Cl+3]([O-])([O-])O`, the EC50 in series [1] is greater than 73 µM; in the series on Yellow fever virus it was greater than 47 µM; in [4] it was greater than 20 µM; in the series with Poliovirus 1, greater than 73 µM; with Coxsackievirus B2, greater than 73 µM. In addition, the CC50 (usually the concentration at which the toxic effect on the cells reaches its halfway point) at 96 h turned out to be 73 µM in [2], 20 µM in [3], 47 µM in series [5] and 30 µM in [8]. Also, the outcome (in [6]; in [7]; with Vaccinia virus) was inactive.
Regarding `Clc1ccc(/N=N/C=C2\CCCN2Cc2ccccc2)cc1`, the EC50 in series [1] is greater than 70 µM; in the series on Yellow fever virus, greater than 20 µM; in series [4] it was greater than 18 µM; in the series with Poliovirus 1, greater than 70 µM; in the series on Coxsackievirus B2, 23 µM. Moreover, the CC50 at 96 h is 70 µM in series [2], 18 µM in series [3], 20 µM in series [5] and 17 µM in series [8]. Also, the outcome (in series [6]; in [7]; in the series with Vaccinia virus) was inactive.
On to `CCOC(=O)c1ccc(/N=N/C=C/N2CCCCC2)cc1`, for which the EC50 in [1] is greater than 100 µM; in the series with Yellow fever virus, greater than 100 µM; in series [4], greater than 100 µM; in the series on Poliovirus 1, 27 µM; with Coxsackievirus B2, 35 µM. The cytotoxic concentration (CC50) at 96 h in series [2] was greater than 100 µM; in [3], greater than 100 µM; in series [5] it was greater than 100 µM; in series [8], 33 µM. Besides, the outcome (in [6]; in series [7]; in the series on Vaccinia virus) was inactive.
On to `CN1CCC/C1=C\N=N\c1ccccc1`, for which the EC50 in series [1] is 20 µM; with Yellow fever virus, greater than 100 µM; in series [4], 10 µM; in the series with Poliovirus 1, greater than 82 µM; in the series on Coxsackievirus B2 it was 19 µM. For the same molecule, the cytotoxic concentration (CC50) at 96 h was 82 µM in series [2], greater than 100 µM in series [3], greater than 100 µM in series [5] and greater than 100 µM in series [8]. The outcome (in series [6]; in series [7]; with Vaccinia virus) was inactive.
Take `O=[N+]([O-])c1cccc(/N=N\C2=C3CCCCN3CCC2)c1`: the 50% effective concentration (EC50) in series [1] was greater than 90 µM; in the series with Yellow fever virus it was greater than 87 µM; in series [4], 100 µM; in the series on Poliovirus 1 it was 20 µM; with Coxsackievirus B2, 71 µM. The CC50 at 96 h is 90 µM in series [2], greater than 100 µM in series [3], 87 µM in [5] and 37 µM in series [8]. Moreover, the result (in [6]; in series [7]; in the series on Vaccinia virus) was inactive.
For the molecule `CN1C=C(/N=N/c2ccc(F)c(C(F)(F)F)c2)CCC1`, the EC50 is greater than 70 µM in series [1]; greater than 80 µM in the series with Yellow fever virus; greater than 100 µM in series [4]; greater than 70 µM with Poliovirus 1; 35 µM in the series with Coxsackievirus B2. Besides, the CC50 at 96 h in [2] was 70 µM; in [3], greater than 100 µM; in series [5], 80 µM; in series [8], greater than 100 µM. Besides, the outcome (in [6]; in series [7]; with Vaccinia virus) was inactive.
